Measured values: ChEMBL document CHEMBL3045116, “Synthesis and biological evaluation of 2-(5-substituted-1-((diethylamino)methyl)-2-oxoindolin-3-ylidene)-N-substituted-hydrazinecarbothioamides” (Med Chem Res, 2013)

How the values were obtained:
[1] = Cytotoxicity against Chlorocebus aethiops (African green monkey) Vero cells assessed as change in cellular morphology; type: cell-based; settings: chlorocebus sabaeus
[2] = test system: Bacillus subtilis; experiment: Antibacterial activity against Bacillus subtilis assessed as growth inhibition at 50 ug/ml by cup-plate method (reference value: 8 to 10 mm); type: functional; settings: read-out: DIZ
[3] = Inhibition of beta lactamase assessed as time for decolorization of iodine (reference value: 79.5 secs)
[4] = test system: Human alphaherpesvirus 1; experiment: Antiviral activity against Human herpesvirus 1 strain KOS infected human HEL cells assessed as reduction of virus-induced cytopathic effect after 3 days by colorimetric formazan-based MTS assay; type: functional, organism-based; settings: Human alphaherpesvirus 1, KOS, 72 h
Outline: (§1)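 Confluent cell monolayers were infected with 100 CCID50 of virus, and serial dilutions of compound were added at the time of infection.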

[5] = test system: Salmonella typhi; experiment: Antibacterial activity against Salmonella enterica subsp. enterica serovar Typhi assessed as growth inhibition at 50 ug/ml by cup-plate method (reference value: 8 to 10 mm); type: functional; settings: read-out: DIZ
[6] = test system: L1210; experiment: Cytotoxicity against Mus musculus (mouse) L1210 cells assessed as growth inhibition after 48 hr by coulter counter analysis; type: functional, cell-based; settings: L1210, 48 h
Outline: (§2)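 Cells in growth medium were allowed to proliferate with variable compound amounts at 37 °C in a humidified CO2 atmosphere. Incubation ran 48 h for L1210, 72 h for CEM and 96 h for HeLa. Cells were then counted with a Coulter counter.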

[7] = test system: Punta Toro virus; experiment: Antiviral activity against Punta Toro virus infected in African green monkey Vero cells assessed as reduction of virus-induced cytopathic effect after 3 days by colorimetric formazan-based MTS assay; type: functional, organism-based; settings: 72 h; outline: as §1
[8] = test system: Vesicular stomatitis virus; experiment: Antiviral activity against Vesicular stomatitis virus infected human HeLa cells assessed as reduction of virus-induced cytopathic effect after 3 days by colorimetric formazan-based MTS assay; type: functional, organism-based; settings: 72 h; outline: as §1
[9] = test system: Respiratory syncytial virus; experiment: Antiviral activity against Respiratory syncytial virus infected human HeLa cells assessed as reduction of virus-induced cytopathic effect after 3 days by colorimetric formazan-based MTS assay; type: functional, organism-based; settings: 72 h; outline: as §1
[10] = Inhibition of beta lactamase assessed as increase in time taken for iodine decolorization relative to control; design: concentration or dose not given beside the values; settings: concentration not given here
[11] = test system: Escherichia coli; experiment: Antibacterial activity against Escherichia coli assessed as growth inhibition at 50 ug/ml by cup-plate method (reference value: 8 to 10 mm); type: functional; settings: read-out: DIZ
[12] = test system: Felid alphaherpesvirus 1; experiment: Antiviral activity against Felid herpesvirus 1 infected cat CRFK cells assessed as reduction of virus-induced cytopathic effect after 3 days by colorimetric formazan-based MTS assay; type: functional, organism-based; settings: Felid alphaherpesvirus 1, CRFK, 72 h
Outline: (§3)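 Cells grown to confluency in 96-well plates ([…], Vero for lines 9–10) were infected with 100 CCID50 of virus, and serial compound dilutions were added at infection. Plates were incubated at 37 °C for 3 days, until complete CPE appeared in untreated virus controls.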

[13] = test system: Candida albicans; experiment: Antifungal activity against Candida albicans assessed as growth inhibition at 50 ug/ml by cup-plate method (reference value: 8 to 10 mm); type: functional; settings: read-out: DIZ
[14] = (§4) Cytotoxicity against Homo sapiens (human) HeLa cells assessed as change in cellular morphology; type: cell-based; settings: HeLa cells
Outline: (§5)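 Uninfected cells were exposed to compound in parallel with the antiviral cultures. The read-out is the minimum cytotoxic concentration that causes a microscopically detectable alteration of normal cell morphology.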

[15] = test system: HeLa; experiment: as §4; type: cell-based; settings: hela; outline: as §5
[16] = test system: Human alphaherpesvirus 1; experiment: Antiviral activity against acyclovir-resistant thymidine kinase negative Human herpesvirus 1 strain KOS infected human HEL cells assessed as reduction of virus-induced cytopathic effect after 3 days by colorimetric formazan-based MTS assay; type: functional, organism-based; settings: Human alphaherpesvirus 1, KOS, 72 h; outline: as §1
[17] = Cytotoxicity against Homo sapiens (human) HEL cells assessed as change in cellular morphology; type: cell-based
[18] = test system: Coxsackievirus B4; experiment: Antiviral activity against Human coxsackievirus B4 infected African green monkey Vero cells assessed as reduction of virus-induced cytopathic effect after 3 days by colorimetric formazan-based MTS assay; type: functional, organism-based; settings: Enterovirus B, 72 h; outline: as §1
[19] = test system: Vaccinia virus; experiment: Antiviral activity against Vaccinia virus infected human HEL cells assessed as reduction of virus-induced cytopathic effect after 3 days by colorimetric formazan-based MTS assay; type: functional, organism-based; settings: Orthopoxvirus vaccinia, 72 h; outline: as §1
[20] = test system: CCRF-CEM; experiment: Cytotoxicity against Homo sapiens (human) CEM cells assessed as growth inhibition after 72 hr by coulter counter analysis; type: functional, cell-based; outline: as §2
[21] = test system: Staphylococcus aureus; experiment: Antibacterial activity against Staphylococcus aureus assessed as growth inhibition at 50 ug/ml by cup-plate method (reference value: 8 to 10 mm); type: functional; settings: read-out: DIZ
[22] = test system: Klebsiella pneumoniae; experiment: Antibacterial activity against Klebsiella pneumoniae assessed as growth inhibition at 50 ug/ml by cup-plate method (reference value: 8 to 10 mm); type: functional; settings: read-out: DIZ
[23] = test system: MDCK; experiment: (§6) Cytotoxicity against MDCK cells assessed as change in cellular morphology; type: cell-based, Canis lupus familiaris; settings: dog, mdck; outline: as §5
[24] = as §6; type: cell-based, Canis lupus familiaris; settings: dog, MDCK cells; outline: as §5
[25] = test system: Vesicular stomatitis virus; experiment: Antiviral activity against Vesicular stomatitis virus infected human HEL cells assessed as reduction of virus-induced cytopathic effect after 3 days by colorimetric formazan-based MTS assay; type: functional, organism-based; settings: 72 h; outline: as §1
[26] = test system: Human alphaherpesvirus 2; experiment: Antiviral activity against Human herpesvirus 2 strain G infected human HEL cells assessed as reduction of virus-induced cytopathic effect after 3 days by colorimetric formazan-based MTS assay; type: functional, organism-based; settings: Human alphaherpesvirus 2, strain G, 72 h; outline: as §1
[27] = test system: Aspergillus niger; experiment: Antifungal activity against Aspergillus niger assessed as growth inhibition at 50 ug/ml by cup-plate method (reference value: 8 to 10 mm); type: functional; settings: read-out: DIZ
[28] = test system: Influenza B virus; experiment: Antiviral activity against Influenza B virus infected in MDCK cells assessed as reduction of virus-induced cytopathic effect after 3 days by colorimetric formazan-based MTS assay; type: functional, organism-based; settings: 72 h; outline: as §1
[29] = test system: Feline infectious peritonitis virus; experiment: Antiviral activity against Feline Infectious peritonitis virus infected cat CRFK cells assessed as reduction of virus-induced cytopathic effect after 3 days by colorimetric formazan-based MTS assay; type: functional, organism-based; settings: Alphacoronavirus 1, CRFK, 72 h; outline: as §1
[30] = test system: Influenza A virus H3N2; experiment: Antiviral activity against Influenza A virus H3N2 infected MDCK cells assessed as reduction of virus-induced cytopathic effect after 3 days by colorimetric formazan-based MTS assay; type: functional, organism-based; settings: 72 h; outline: as §1
[31] = test system: Proteus vulgaris; experiment: Antibacterial activity against Proteus vulgaris assessed as growth inhibition at 50 ug/ml by cup-plate method (reference value: 8 to 10 mm); type: functional; settings: read-out: DIZ
[32] = test system: Influenza A virus; experiment: Antiviral activity against Unidentified Influenza A virus (H1N1) infected MDCK cells assessed as reduction of virus-induced cytopathic effect after 3 days by colorimetric formazan-based MTS assay; type: functional, organism-based; settings: 72 h; outline: as §1
[33] = test system: Respirovirus muris; experiment: Antiviral activity against Sendai virus infected African green monkey Vero cells assessed as reduction of virus-induced cytopathic effect after 3 days by colorimetric formazan-based MTS assay; type: functional, organism-based; settings: 72 h
[34] = test system: Coxsackievirus B4; experiment: Antiviral activity against Human coxsackievirus B4 infected human HeLa cells assessed as reduction of virus-induced cytopathic effect after 3 days by colorimetric formazan-based MTS assay; type: functional, organism-based; settings: Enterovirus B, 72 h; outline: as §1
[35] = test system: Mammalian orthoreovirus 1; experiment: Antiviral activity against Mammalian orthoreovirus 1 infected African green monkey Vero cells assessed as reduction of virus-induced cytopathic effect after 3 days by colorimetric formazan-based MTS assay; type: functional, organism-based; settings: Mammalian orthoreovirus 1, Vero, 72 h; outline: as §3
[36] = Cytotoxicity against Felis catus (cat) CRFK cells assessed as change in cellular morphology; type: cell-based; settings: crfk; outline: as §5
[37] = test system: Human respirovirus 3; experiment: Antiviral activity against Human parainfluenza virus 3 infected African green monkey Vero cells assessed as reduction of virus-induced cytopathic effect after 3 days by colorimetric formazan-based MTS assay; type: functional, organism-based; settings: Human respirovirus 3, Vero, 72 h; outline: as §3

Structure (SMILES) | MCC [1] | zone of inhibition at 50 µg/mL [2] | TIME [3] | EC50 [4] | zone of inhibition at 50 µg/mL [5] | IC50 [6] | EC50 [7] | EC50 [8] | EC50 [9] | inhibition [10] | zone of inhibition at 50 µg/mL [11] | EC50 [12] | zone of inhibition at 50 µg/mL [13] | MCC [14] | CC50 [15] | EC50 [16] | MCC [17] | EC50 [18] | EC50 [19] | IC50 [20] | further results
CCN(CC)CN1C(=O)/C(=N/NC(N)=S)c2ccccc21 | > 100 µM | 11 mm | 0.0357 h | > 100 µM | 11 mm | 121 µM | > 100 µM | > 100 µM | > 100 µM | 38.2% | 11 mm | > 20 µM | 11 mm | > 100 µM | > 100 µM | > 100 µM | > 100 µM | > 100 µM | > 100 µM | 164 µM | zone of inhibition at 50 µg/mL [21]: 11 mm; zone of inhibition at 50 µg/mL [22]: 11 mm; CC50 [23]: 85.8 µM; MCC [24]: 100 µM; EC50 [25]: > 100 µM; EC50 [26]: > 100 µM; zone of inhibition at 50 µg/mL [27]: 11 mm; EC50 [28]: > 20000 nM; EC50 [29]: > 20 µM; EC50 [30]: > 20000 nM; zone of inhibition at 50 µg/mL [31]: 11 mm; EC50 [32]: > 20000 nM; EC50 [33]: > 100 µM; EC50 [34]: > 100 µM; EC50 [35]: > 100 µM; CC50 [36]: 73.8 µM; EC50 [37]: > 100 µM
CCN(CC)CN1C(=O)/C(=N/NC(=S)Nc2ccc(C)cc2)c2cc(Cl)ccc21 | ≥ 4 µM | 11 mm | 0.0335 h | > 20 µM | 11 mm | 9.5 µM | > 4 µM | > 4 µM | > 4 µM | 34.1% | 21 mm | > 4 µM | 11 mm | ≥ 4 µM | > 100 µM | > 20 µM | 100 µM | > 4 µM | > 20 µM | 4.6 µM | zone of inhibition at 50 µg/mL [21]: 11 mm; zone of inhibition at 50 µg/mL [22]: 11 mm; CC50 [23]: 11.3 µM; MCC [24]: 4 µM; EC50 [25]: > 20 µM; EC50 [26]: > 20 µM; zone of inhibition at 50 µg/mL [27]: 11 mm; EC50 [28]: > 800 nM; EC50 [29]: > 4 µM; EC50 [30]: > 800 nM; zone of inhibition at 50 µg/mL [31]: 11 mm; EC50 [32]: > 800 nM; EC50 [33]: > 4 µM; EC50 [34]: > 4 µM; EC50 [35]: > 4 µM; CC50 [36]: 17.5 µM; EC50 [37]: > 4 µM
CCN(CC)CN1C(=O)/C(=N/NC(=S)Nc2ccc(OC)cc2)c2cc(Cl)ccc21 | 4 µM | 11 mm | 0.0466 h | > 20 µM | 21 mm | 11 µM | > 0.8 µM | > 0.8 µM | > 0.8 µM | 52.6% | 11 mm | > 0.8 µM | 11 mm | 4 µM | 13.2 µM | > 20 µM | 100 µM | > 0.8 µM | > 20 µM | 6.9 µM | zone of inhibition at 50 µg/mL [21]: 11 mm; zone of inhibition at 50 µg/mL [22]: 11 mm; CC50 [23]: 11.1 µM; MCC [24]: ≥ 0.8 µM; EC50 [25]: > 20 µM; EC50 [26]: > 20 µM; zone of inhibition at 50 µg/mL [27]: 11 mm; EC50 [28]: > 800 nM; EC50 [29]: > 0.8 µM; EC50 [30]: > 800 nM; zone of inhibition at 50 µg/mL [31]: 21 mm; EC50 [32]: > 800 nM; EC50 [33]: > 0.8 µM; EC50 [34]: > 0.8 µM; EC50 [35]: > 0.8 µM; CC50 [36]: 3.6 µM; EC50 [37]: > 0.8 µM
